Results as given in PMC6309585 (Investigational new drugs, 2018).

What was measured:
DNA [1] = assay: BaP-DNA adducts by 32P-postlabeling and TLC in colon and liver; assay type: in vivo, Apc^Min/+ mice
DNA [2] = assay: Oxidative DNA damage; assay type: in vivo, Apc^Min/+ mice; details: text: colon, Fig. 9B; RVT prior to and simultaneously with BaP; compared to BaP treatment only
CYP1B1 mRNA = CYP1B1 mRNA expression; assay type: in vivo, Apc^Min/+ mice; details: liver
[3] = HPLC analysis of BaP organic and aqueous metabolites in plasma, colon and liver; assay type: in vivo, Apc^Min/+ mice; details: colon, RVT simultaneously or prior to BaP, compared to BaP alone
GST mRNA = GST mRNA expression; assay type: in vivo, Apc^Min/+ mice; details: compared to the no treatment group
GST [4] = assay: GST activity in colon and liver; assay type: in vivo, Apc^Min/+ mice; details: liver; compared to BaP alone
In short: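 Colon and liver protein from Apc^Min/+ mice was assayed for GST activity with a commercial kit. […] Tissues were collected 60 days after exposure; n = 10 per group.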

[5] = Pharmacokinetics of BaP and RVT in plasma after oral gavage; assay type: in vivo, Apc^Min/+ mice; details: for half-life / Clearance (Cl) / Volume of distribution (Vd): plasma; for Clearance (Cl) / Volume of distribution (Vd): oral gavage, BaP 100 μg/kg bw, RVT 45 μg/kg bw, mean ± SE, n = 10
BaP-induced colon tumors [6] = details: orally administered RVT; mice exposed to BaP compared to BaP alone; cited from earlier work
BaP-induced colon tumors [7] = assay: BaP-induced colon tumors/adenomas; assay type: in vivo, Apc^Min/+ mice; details: RVT administration post BaP subchronic exposure; data not shown
GST [8] = assay: Glutathione-S-transferase protein expression in colon and liver; assay type: in vivo, Apc^Min/+ mice; details: for GST protein expression: colon, RVT and BaP administered separately, compared to no treatment group; for Glutathione-S-transferase protein expression: liver, in comparison to control mice
In short: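 Western blot of total colon and liver protein: 10% SDS–PAGE, transfer to PVDF, mouse anti-GST and rabbit anti-GAPDH antibodies, detection with IRDye680 anti-mouse and IRDye800 anti-rabbit secondaries. GST signal was normalized to GAPDH. […] Values are mean ± SE, n = 10.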

| Compound | Stable BaP-DNA adduct concentrations (DNA [1]) | Base pair damage (apurinic/apyrimidinic sites) (DNA [2]) | CYP1B1 mRNA expression (CYP1B1 mRNA) | BaP aqueous metabolite levels [3] | BaP organic metabolite concentrations [3] | GST mRNA expression (GST mRNA; liver, RVT either simultaneously or prior to BaP treatment) | GST activity (GST [4]) | half-life ([5]; male, ApcMin/+, mouse, po) [h] | Clearance (Cl) [5] [mL/day/kg] | Volume of distribution (Vd) [5] [L/kg] | Incidence, size and number of adenomas formed in the colon (BaP-induced colon tumors [6]) | Reversal of BaP-induced carcinogenic effects (tumor count and size) (BaP-induced colon tumors [7]) | GST protein expression (GST [8]) | Glutathione-S-transferase protein expression (GST [8]) | Decrease in GST mRNA expression (GST mRNA; colon) [%] | Elimination rate (Kd) ([5]; male, ApcMin/+, mouse, in vivo, po) [h] |
| --- | --- | --- | --- | --- | --- | --- | --- | --- | --- | --- | --- | --- | --- | --- | --- | --- |
| Oc1ccc(C=Cc2cc(O)cc(O)c2)cc1 [RVT, 3,5,4′-trihydroxystilbene] | reduced | significant reduction | feeble expression | increases | significantly decreased | increase | no significant changes | 1 ± 0.011 | 1.9 ± 0.14 | 0.00044 ± 5e-05 | decrease | failed to reverse | increased | significantly decreased |  |  |
| c1ccc2c(c1)cc1ccc3cccc4ccc2c1c34 [BaP, Benzo(a)pyrene] |  |  |  |  |  |  |  | 1.8 ± 0.018 | 2.4 ± 0.24 | 0.00058 ± 4.5e-05 |  |  | increased | significantly decreased | 50 | 0.17 ± 0.06 |
